Active and inactive are the calls of the source. No cut-off for these calls is given here.

Data set [1] concerns CAL-51. Kind of data set: Cytotoxicity against human CAL51 cells assessed as reduction in cell viability after 3 days by CellTiter-Glo assay. Conditions: CAL-51, 72 h. The class given is functional, cell-based.
A further data set concerns BT-474. Kind of data set: Cytotoxicity against human BT474 cells assessed as reduction in cell viability after 3 days by CellTiter-Glo assay. Type of data set: cell-based. To be noted: BT-474, 72 h.
Data set [2] in a line: Metabolic stability in rat liver S9 fraction assessed as percent of compound remaining after 60 mins. Type of data set: ADME, tissue-based. Conditions: read-out: Stability.
A further data set deals with Mus musculus. Kind of data set: Toxicity in SCID mouse xenografted with human CAL51 cells assessed as loss in body weight at 5 mg/kg, iv administered every 4 days for 16 days relative to control. The class given is organism-based. Conditions: in vivo.
For data set [3], the system named is CAL-51. In words: Antiproliferative activity against human CAL51 cells xenografted in SCID mouse assessed as tumor growth inhibition at 5 mg/kg, iv administered every 4 days for 16 days. The class given is functional, organism-based. A digest of the protocol: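 Mice bearing tumors of about 125 mm3 randomized (n = 8−10/group) and given compound intravenously at the listed doses and schedules. Tumors measured twice weekly by digital caliper on long and short axes; volume = width² × length/2.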

Data set [4] is described as follows: Mean residence time in rat at 2 mg/kg, iv. Type of data set: ADME, organism-based. Conditions: in vivo.
Data set [5] is described as follows: Volume of distribution at steady state in rat at 2 mg/kg, iv. Type of data set: ADME, organism-based. Conditions: in vivo, read-out: Vdss.
Data set [6] can be described thus: Clearance in rat at 2 mg/kg, iv. The class given is ADME, organism-based. Conditions: in vivo.
Data set [7] can be described thus: Mean residence time in SCID mouse at 10 mg/kg, iv. The class given is ADME, organism-based. To be noted: in vivo.
Data set [8] in a line: Clearance in SCID mouse at 10 mg/kg, iv. The class given is ADME, organism-based. Conditions: in vivo.
Data set [9] is described as follows: Metabolic stability in human liver S9 fraction assessed as percent of compound remaining after 60 mins. The class given is ADME, tissue-based. Conditions: read-out: Stability.

As a reminder, the IC50 is the midpoint of a concentration-inhibition curve. For `CNC(=O)c1ccc(Nc2nc(OC3CCCC3)c3c(-c4cccc(O)c4)c[nH]c3n2)c(OC)c1`, the IC50 came to 71 nM in the data set on CAL-51 [1] and 10 µM with BT-474.
As to `CNC(=O)c1ccc(Nc2nc(OC3CCCC3)c3c(-c4ccc(-c5ccn[nH]5)cc4)c[nH]c3n2)c(OC)c1`, the values for the IC50 with CAL-51 [1] and with BT-474 were 61 nM and 10 µM, respectively. Moreover, in data set [2], the remaining at 1 h came to 84%.
For `CNC(=O)c1ccc(Nc2nc(OC3CCCC3)c3c(-c4ccc(CO)cc4)c[nH]c3n2)c(OC)c1`, the IC50 in the data set with CAL-51 [1] worked out at 89 nM; in the data set with BT-474 it was 10 µM. Moreover, in data set [2], the remaining at 1 h amounted to 18%.
`CC(=O)O[C@@]12CO[C@@H]1C[C@H](O)[C@@]1(C)C(=O)[C@H](O)C3=C(C)[C@@H](OC(=O)[C@H](O)[C@@H](NC(=O)OC(C)(C)C)c4ccccc4)C[C@@](O)([C@@H](OC(=O)c4ccccc4)[C@H]21)C3(C)C` [DOCETAXEL ANHYDROUS]: in the data set on Mus musculus, the Activity was 20%. In the data set on CAL-51 [3], the TGI result is “Active”.
In the case of `CNC(=O)c1ccc(Nc2nc(OC3CCCC3)c3c(-c4cn[nH]c4)c[nH]c3n2)c(OC)c1`, the half-inhibitory concentration (IC50) with CAL-51 [1] turned out to be 9 nM; in the data set with BT-474 it was 8.12 µM. In addition, in data set [2], the remaining at 1 h was 36%.
The corresponding values for `CNC(=O)c1ccc(Nc2nc(OC3CCCC3)c3c(-c4ccc(-c5nnc[nH]5)cc4)c[nH]c3n2)c(OC)c1` are 77 nM, 4.86 µM and 84%.
`CNC(=O)c1ccc(Nc2nc(OCCOC)c3c(-c4ccc5nc(C)oc5c4)c[nH]c3n2)c(OC)c1`: the IC50 came to 147 nM with CAL-51 [1] and 3.76 µM in the data set with BT-474.
On the same counts, the results for `CNC(=O)c1ccc(Nc2nc(OC3CCCC3)c3c(-c4ccc5nc(C)oc5c4)c[nH]c3n2)c(C)c1` are 349 nM and 9.61 µM.
In the case of `CNC(=O)c1ccc(Nc2nc(OC3CCC3)c3c(-c4ccc5nc(C)oc5c4)c[nH]c3n2)c(OC)c1`, the IC50 amounted to 47 nM with CAL-51 [1] and 10 µM with BT-474.
On the same counts, the results for `COc1ccccc1Nc1nc(OC2CCCC2)c2c(-c3ccc4nc(C)oc4c3)c[nH]c2n1` are 771 nM and 10 µM.
The corresponding values for `COc1cc(C(=O)NC(C)(C)CO)ccc1Nc1nc(OC2CCCC2)c2c(-c3ccc4nc(C)oc4c3)c[nH]c2n1` are 109 nM and 6.09 µM.
On the same counts, the results for `CNC(=O)c1ccc(Nc2nc(OC3COC3)c3c(-c4ccc5nc(C)oc5c4)c[nH]c3n2)c(OC)c1` are 8 nM and 0.243 µM.
As for `CNC(=O)c1ccc(Nc2nc(OC3CCCC3)c3c(-c4ccc5nc[nH]c5c4)c[nH]c3n2)c(OC)c1`, the IC50 was 17 nM in the data set with CAL-51 [1] and 0.158 µM with BT-474. Besides, the remaining at 1 h in data set [2] was 46%.
By MRT is commonly meant the average time that molecules of a dose stay in the body. The term clearance denotes the rate of elimination divided by the concentration. As for `CNC(=O)c1ccc(Nc2nc(O[C@H]3CCOC3)c3c(-c4ccc5nc(C)oc5c4)c[nH]c3n2)c(OC)c1`, the MRT in data set [4] was 1 h; in data set [7], 0.73 h. In addition, the Vd in [5] worked out at 1.6 L/kg. Moreover, the IC50 in the data set with CAL-51 [1] was found to be 17 nM; in the data set on BT-474 it was 3.76 µM. Besides, the remaining at 1 h in data set [2] and in data set [9] was 62% each time. In addition, the clearance in [6] came to 27.4 mL/min/kg; in data set [8] it was 19.1 mL/min/kg.
In the case of `CNC(=O)c1ccc(Nc2nc(OC3CCCC3)c3c(-c4ccncc4)c[nH]c3n2)c(OC)c1`, the IC50 is 17 nM in the data set on CAL-51 [1] and 10 µM with BT-474. Also, the remaining at 1 h in data set [2] stood at 83%.
The corresponding values for `CNC(=O)c1ccc(Nc2nc(OC3CCCC3)c3c(-c4ccc5cn[nH]c5c4)c[nH]c3n2)c(OC)c1` are 338 nM, 10 µM and 85%.
The corresponding values for `CNC(=O)c1ccc(Nc2nc(OC3CCCC3)c3c(-c4cccnc4)c[nH]c3n2)c(OC)c1` are 79 nM, 10 µM and 59%.
With `CNC(=O)c1ccc(Nc2nc(OC3CCCC3)c3c(-c4ccc(-c5ncc[nH]5)cc4)c[nH]c3n2)c(OC)c1`, the IC50 in the data set with CAL-51 [1] was found to be 8 nM; in the data set with BT-474, 1.73 µM. Also, the remaining at 1 h in [2] amounted to 64%.
`COc1cc(C(=O)NC2COC2)ccc1Nc1nc(OC2CCCC2)c2c(-c3ccc4nc(C)oc4c3)c[nH]c2n1`: the MRT in [4] came to 4.7 h; in data set [7], 1.4 h. Further, the Vd in data set [5] was 3.7 L/kg. Besides, the IC50 with CAL-51 [1] was 123 nM; in the data set on BT-474, 10 µM. For the same molecule, the remaining at 1 h was determined as 91% in [2] and 79% in [9]. The clearance in data set [6] amounted to 13 mL/min/kg; in data set [8], 14.3 mL/min/kg.
`COc1cc(C(=O)N(C)C)ccc1Nc1nc(OC2CCCC2)c2c(-c3ccc4nc(C)oc4c3)c[nH]c2n1`: the results for the IC50 in the data set on CAL-51 [1] and with BT-474 were 113 nM and 8.31 µM, respectively.
With `CNC(=O)c1ccc(Nc2nc(OC3CCCC3)c3c(-c4cc[nH]n4)c[nH]c3n2)c(OC)c1`, the IC50 is 460 nM in the data set with CAL-51 [1] and 10 µM with BT-474. Besides, in data set [2], the remaining at 1 h stood at 53%.
The corresponding values for `CNC(=O)c1ccc(Nc2nc(OC3CCCC3)c3c(-c4ccccc4)c[nH]c3n2)c(OC)c1` are 496 nM, 10 µM and 86%.
On to `CNC(=O)c1ccc(Nc2nc(OC3CCOCC3)c3c(-c4ccc5nc(C)oc5c4)c[nH]c3n2)c(OC)c1`, for which the MRT in data set [4] stood at 2.9 h; in data set [7], 1.8 h. In addition, the Vd in [5] is 3.8 L/kg. Besides, the IC50 with CAL-51 [1] came to 20 nM; in the data set on BT-474 it was 10 µM. Also, the remaining at 1 h in data set [2] was determined as 75%; in data set [9] it was 70%. The clearance in [6] is 22.6 mL/min/kg; in [8] it was 67.6 mL/min/kg.
With `CNC(=O)c1ccc(Nc2nc(OCCO)c3c(-c4ccc5nc(C)oc5c4)c[nH]c3n2)c(OC)c1`, the IC50 with CAL-51 [1] was found to be 56 nM; with BT-474, 0.694 µM.
On the same counts, the results for `CNC(=O)c1ccc(Nc2nc(O)c3c(-c4ccc5nc(C)oc5c4)c[nH]c3n2)c(OC)c1` are 10000 nM and 10 µM.
For the molecule `CNC(=O)c1ccc(Nc2nc(OC(C)C)c3c(-c4ccc5nc(C)oc5c4)c[nH]c3n2)c(OC)c1`, the results for the mean residence time MRT in [4] and in data set [7] were 3.5 h and 4.8 h, respectively. In addition, the Vd in data set [5] worked out at 7.2 L/kg. Besides, the values for the IC50 in the data set on CAL-51 [1] and in the data set with BT-474 were 40 nM and 0.946 µM, respectively. The remaining at 1 h in data set [2] was found to be 69%; in data set [9], 78%. Moreover, the clearance in data set [6] was 33.9 mL/min/kg; in [8] it was 7.71 mL/min/kg.
As for `COc1cc(C(=O)N2CCOCC2)ccc1Nc1nc(OC2CCCC2)c2c(-c3ccc4nc(C)oc4c3)c[nH]c2n1`, the IC50 in the data set with CAL-51 [1] worked out at 351 nM; in the data set on BT-474 it was 6.39 µM.
With `CNC(=O)c1ccc(Nc2nc(OC3CCCC3)c3c(-c4ccc5oc(C)nc5c4)c[nH]c3n2)c(OC)c1`, the figures for the IC50 with CAL-51 [1] and in the data set with BT-474 were 642 nM and 10 µM, respectively. Moreover, in [2], the remaining at 1 h worked out at 86%.
In the case of `COc1cc(C(=O)N2CCN(C)CC2)ccc1Nc1nc(OC2CCCC2)c2c(-c3ccc4nc(C)oc4c3)c[nH]c2n1`, the results for the half-maximal inhibitory concentration (IC50) in the data set on CAL-51 [1] and in the data set with BT-474 were 37 nM and 3.21 µM, respectively.
With `CNC(=O)c1ccc(Nc2nc(O[C@H]3CC[C@@](C)(O)CC3)c3c(-c4ccc5nc(C)oc5c4)c[nH]c3n2)c(OC)c1`, the mean residence time MRT turned out to be 2.9 h in data set [4] and 1 h in data set [7]. Further, the Vd in data set [5] was 2.9 L/kg. Besides, the half-maximal inhibitory concentration (IC50) amounted to 8 nM in the data set on CAL-51 [1] and 10 µM with BT-474. For the same molecule, the remaining at 1 h in data set [2] came out at 76%; in data set [9] it was 65%. Also, the clearance came to 17.6 mL/min/kg in [6] and 52.2 mL/min/kg in [8].
Regarding `COc1cc(C(=O)NCC(C)(C)O)ccc1Nc1nc(OC2CCCC2)c2c(-c3ccc4nc(C)oc4c3)c[nH]c2n1`, the IC50 in the data set with CAL-51 [1] came to 61 nM; with BT-474, 10 µM.
As for `CNC(=O)c1ccc(Nc2nc(OC3CCCC3)c3c(-c4ccc(OC)cc4)c[nH]c3n2)c(OC)c1`, the IC50 in the data set with CAL-51 [1] came to 491 nM; in the data set on BT-474 it was 10 µM. The remaining at 1 h in data set [2] is 76%.
Take `CNC(=O)c1ccc(Nc2nc(O[C@H]3CC[C@](C)(O)CC3)c3c(-c4ccc5nc(C)oc5c4)c[nH]c3n2)c(OC)c1`: the figures for the IC50 with CAL-51 [1] and in the data set with BT-474 were 15 nM and 0.893 µM, respectively.
With `CNC(=O)c1ccc(Nc2nc(OC3CCCC3)c3c(-c4cccc(CO)c4)c[nH]c3n2)c(OC)c1`, the IC50 in the data set with CAL-51 [1] was 30 nM; in the data set on BT-474 it was 9.99 µM. The remaining at 1 h in data set [2] was 54%.
For `CNC(=O)c1ccc(Nc2nc(OC3CCCC3)c3c(-c4ccc(O)cc4)c[nH]c3n2)c(OC)c1`, the figures for the IC50 in the data set with CAL-51 [1] and in the data set with BT-474 were 13 nM and 3.32 µM, respectively. In [2], the remaining at 1 h is 1%.
